SR-BI HDL uptake: mouse SR-BI HDL lipid transfer inhibition | Q61009 | ldlA[mSR-BI] CHO cells, DiI-HDL uptake fluorescence, 3 h | inhibition, % at 12.5 µM | 320,000 compounds, 0.96% hits | AID 488896;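 active = mean replicate inhibition of at least 70% and a set share of replicates each scoring 70 or more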;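 note: 0% = median of neutral control wells and 100% = median of positive control wells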
Target sequence (Q61009 whole entry, looked up): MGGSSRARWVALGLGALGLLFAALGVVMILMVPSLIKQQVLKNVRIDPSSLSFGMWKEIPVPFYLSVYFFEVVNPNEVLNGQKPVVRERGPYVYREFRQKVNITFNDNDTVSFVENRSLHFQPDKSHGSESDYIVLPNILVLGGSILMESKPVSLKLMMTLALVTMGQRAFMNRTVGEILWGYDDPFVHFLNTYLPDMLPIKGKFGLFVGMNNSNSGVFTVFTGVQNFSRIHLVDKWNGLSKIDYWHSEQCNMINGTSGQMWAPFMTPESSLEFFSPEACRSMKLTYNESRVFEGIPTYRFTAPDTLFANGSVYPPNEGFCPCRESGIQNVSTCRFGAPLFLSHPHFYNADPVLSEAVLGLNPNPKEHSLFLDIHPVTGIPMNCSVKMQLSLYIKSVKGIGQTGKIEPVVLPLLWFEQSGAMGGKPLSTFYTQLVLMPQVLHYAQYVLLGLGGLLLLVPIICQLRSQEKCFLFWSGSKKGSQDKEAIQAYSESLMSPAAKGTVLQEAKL
PKA-R2B activ: activators of human PKA-R2B complex; AID 504700; PKA-R2B holoenzyme dissociation, Cy5-IP20 fluorescence polarization; R2B truncated from residue 108, S112A mutant; 0% DMSO only, 100% 113 µM cGMP; activation, % at 11.4 µM; 340,000 compounds, 0.079% hits;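 active = activation above a cutoff set at the mean over all compounds plus 3 SD, cut at about 18% in these data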;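 note: higher means more holoenzyme dissociation and a rise in polarization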
PKA-R1A activ: activators of PKA-R1A complex | P00514+P68181 | PKA-R1A dissociation, Cy5-IP20 fluorescence polarization; scaled: DMSO 0%, 113 µM cGMP 100% | activation, % at 11.4 µM | 340,000 compounds, 0.083% hits | AID 504707;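 active = percent activation above the mean of all tested compounds plus 3 SD, cut at about 19% in these data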;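 note: higher means more PKAc released from R1A so a rise in polarization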
Vif inh: blocks HIV Vif function; HEK293T cells, Vif self-association by quenched fluorescence, imaging, 24 h; inhibition, % at 7.49 µM; 340,000 compounds, 0.35% hits; AID 602346; in the data active = inhibition above about 50%, passing the limit was not always enough
SR-BI uptake up: SR-BI HDL lipid transfer activation; 320,000 compounds, 0.096% hits; activation, % at 12.5 µM; CHO ldlA[mSR-BI] cells, DiI-HDL uptake fluorescence, 3 h; 100 = double the neutral-control signal;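 active = mean replicate activation of at least 60% and every replicate at or above 60%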;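 note: 0% = median plate neutral-control signal and 100% = twice that signal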
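Test system: SR-BI-overexpressing, LDLR-lacking CHO cells. Measured by: DiI fluorescence, bottom read. Medium: Ham's F12 with 0.5% BSA, HEPES 25 mM, pH 7.4. Timing: 3 h uptake period with compound, 37 °C.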
Starred values were filed as active, the others as inactive. Most compounds without a hit are left out; they make up all but 1.4% or so of the library.

What do the screens show for `COc1cc(/C=N/NC(=O)c2cccnc2)ccc1OC(=O)c1cc(OC)c(OC)c(OC)c1`?
SR-BI HDL uptake: 73.4*; PKA-R2B activ: 10.5; PKA-R1A activ: -2.9; Vif inh: 24.9; SR-BI uptake up: -73.4

What do the screens show for `Cc1ccc(Cl)cc1N1CCN(C(c2cccnc2)c2nnnn2C2CCCCC2)CC1` (centres undefined)?
SR-BI HDL uptake: 27.6; PKA-R2B activ: 2.5; PKA-R1A activ: 5.1; Vif inh: 70.9*; SR-BI uptake up: -27.6

Results for CCN(CC)CCCNc1nc2cc(OC)c(OC)cc2c2nc(-c3ccccc3)nn12 ?
SR-BI HDL uptake: -16.8; PKA-R2B activ: -10.1; PKA-R1A activ: 4.9; Vif inh: -0.4; SR-BI uptake up: 16.8

How did CCOc1cccc(CNc2ccc(O)cc2)c1OCc1ccc(Cl)cc1Cl do in these assays?
SR-BI HDL uptake: 80.3*; PKA-R2B activ: -4.3; PKA-R1A activ: 2.7; Vif inh: 1.9; SR-BI uptake up: -80.3

Results for COc1ccc2sc(-c3ccc(N(C)C)cc3)c(C#CCCO)c2c1 ?
SR-BI HDL uptake: 95.8*; PKA-R2B activ: 6.5; PKA-R1A activ: 18.1; Vif inh: 0.1; SR-BI uptake up: -95.8

Results for CCOC(=O)C1(Cc2ccccc2)CCN(Cc2csc(C(C)=O)c2)CC1 ?
SR-BI HDL uptake: -9.8; PKA-R2B activ: -10.8; PKA-R1A activ: -9.8; Vif inh: 119.0*; SR-BI uptake up: 9.8

How did COc1ccc(S(=O)(=O)NCCOc2ccc(Cl)cc2)cc1 do in these assays?
SR-BI HDL uptake: 0.6; PKA-R2B activ: -7.9; PKA-R1A activ: 3.1; Vif inh: 6.6; SR-BI uptake up: -0.6

Results for CCCN1C(=O)/C(=C\C=C2\N(CC)c3ccccc3C2(C)C)SC1=S ?
SR-BI HDL uptake: 87.2*; PKA-R2B activ: -5.4; PKA-R1A activ: -0.3; Vif inh: 166.5*; SR-BI uptake up: -87.2

What do the screens show for `COc1ccc(-c2nc(-c3ccc(NC(=O)c4ccc(Br)o4)cc3)no2)cc1OC`?
SR-BI HDL uptake: 78.5*; PKA-R2B activ: -10.5; PKA-R1A activ: -6.4; Vif inh: -6.2; SR-BI uptake up: -78.5

Results for O=c1[nH]c2ccc(S(=O)(=O)Nc3ccc(Cl)cc3)cc2[nH]1 ?
SR-BI HDL uptake: 4.9; PKA-R2B activ: -3.0; PKA-R1A activ: -4.9; Vif inh: 34.4; SR-BI uptake up: -4.9

How did COc1ccc(/C=C/C(=O)c2cc(F)ccc2OC(=O)c2ccccc2)cc1OC do in these assays?
PKA-R2B activ: -2.8; PKA-R1A activ: -0.9

What do the screens show for `CSc1ccccc1OCc1cc(C(=O)N(C)C(C)c2nc(C)cs2)no1` (centres undefined)?
SR-BI HDL uptake: 4.1; PKA-R2B activ: -0.2; PKA-R1A activ: -4.0; Vif inh: -5.3; SR-BI uptake up: -4.1

What do the screens show for `CC(C)=CCCC1(C)C=Cc2c(c(C)cc3c2[nH]c2cc(O)ccc23)O1` (centres undefined)?
SR-BI HDL uptake: 106.6*; PKA-R2B activ: -8.9; PKA-R1A activ: -7.2; Vif inh: 0.9; SR-BI uptake up: -106.6

Results for CC1CCc2c(C(=O)Nc3ccc(N4CCOCC4)cc3)csc2C1 (centres undefined) ?
SR-BI HDL uptake: 1.8; PKA-R2B activ: -9.2; PKA-R1A activ: 1.4; Vif inh: 1.7; SR-BI uptake up: -1.8

Results for Cc1ccc(-n2c([O-])nc(-[n+]3ccccc3)c2C=O)cc1 ?
SR-BI HDL uptake: -15.3; PKA-R2B activ: -2.2; PKA-R1A activ: -2.2; Vif inh: 51.0*; SR-BI uptake up: 15.3

How did CCOc1cc(C)ccc1OCc1nnc(SCC(=O)c2cccc([N+](=O)[O-])c2)n1CC do in these assays?
SR-BI HDL uptake: 88.4*; PKA-R2B activ: -3.4; PKA-R1A activ: -8.6; Vif inh: -2.4; SR-BI uptake up: -88.4

Results for O=C(NNC(=O)c1ccc2ccccc2c1O)NC1CCCCC1 ?
SR-BI HDL uptake: 90.0*; PKA-R2B activ: 0.4; PKA-R1A activ: -13.7; Vif inh: 1.7

Results for Cc1ccc(C(C)C)c(OCC(=O)N2CCN(c3ncccn3)CC2)c1 ?
SR-BI HDL uptake: 12.3; PKA-R2B activ: -11.3; PKA-R1A activ: -12.3; Vif inh: 15.5; SR-BI uptake up: -12.3

How did CCOc1ccc(-c2c(C(=O)N/N=C/c3ccc(C)o3)nnn2-c2nonc2N)cc1 do in these assays?
SR-BI HDL uptake: 75.8*; PKA-R2B activ: 7.2; PKA-R1A activ: -1.4; Vif inh: 10.4; SR-BI uptake up: -75.8

Results for COc1ccccc1C(=O)NC(=S)Nc1ccc(N2CCOCC2)c(Cl)c1 ?
SR-BI HDL uptake: 47.5; PKA-R2B activ: 11.1; PKA-R1A activ: -9.6; Vif inh: -7.1; SR-BI uptake up: -47.5

How did CCOc1ccc(CCNC(=O)CN2CCN(Cc3ccccc3C)C2=O)cc1OCC do in these assays?
SR-BI HDL uptake: 79.2*; PKA-R2B activ: 0.7; PKA-R1A activ: 2.1; Vif inh: -4.3; SR-BI uptake up: -79.2

Results for COC(=O)c1nn(-c2ccccc2)c(-c2ccccc2)c1C(=O)c1ccccc1 ?
SR-BI HDL uptake: 5.6; PKA-R2B activ: -15.8; PKA-R1A activ: -1.6; Vif inh: 50.2*; SR-BI uptake up: -5.6

How did O=C(NN=C1CCCC1)c1ccc(Cl)cc1 do in these assays?
SR-BI HDL uptake: -6.1; PKA-R2B activ: -18.4; PKA-R1A activ: -7.8; Vif inh: 12.9; SR-BI uptake up: 6.1

Results for CCCCc1cc(=O)oc2c(C)c(OCC(=O)N3CCC(C(=O)O)(c4ccccc4)CC3)ccc12 ?
SR-BI HDL uptake: -19.5; PKA-R2B activ: 3.6; PKA-R1A activ: 9.1; Vif inh: -1.2; SR-BI uptake up: 19.5

What do the screens show for `COc1ccccc1NC(=O)C/C(N)=N/OCC(=O)Nc1cccc(Cl)c1`?
SR-BI HDL uptake: 13.7; PKA-R2B activ: -2.2; PKA-R1A activ: -11.9; Vif inh: -4.4; SR-BI uptake up: -13.7

How did CCC(=O)Nc1ccc(Cl)c(NC(=S)NC(=O)c2ccco2)c1 do in these assays?
SR-BI HDL uptake: 95.6*; PKA-R2B activ: -11.3; PKA-R1A activ: -1.1; Vif inh: -1.4; SR-BI uptake up: -95.6

How did CN(C)CC/C=C1/c2ccccc2CS(=O)(=O)c2ccccc21 do in these assays?
SR-BI HDL uptake: -8.6; PKA-R2B activ: -7.2; PKA-R1A activ: -2.5; Vif inh: 84.8*; SR-BI uptake up: 8.6

What do the screens show for `CC(C)CN1CC(=O)N2C(c3ccccc3)c3[nH]c4ccccc4c3C[C@H]2C1=O` (some centres undefined)?
SR-BI HDL uptake: 78.4*; PKA-R2B activ: 3.0; PKA-R1A activ: 2.2; Vif inh: -0.3; SR-BI uptake up: -78.4

How did CCC(C(=O)NC1C(=O)N2C(C(=O)O)=C(CSc3nnc(C)s3)CSC12)c1ccccc1 (centres undefined) do in these assays?
SR-BI HDL uptake: -74.1; PKA-R2B activ: -10.6; PKA-R1A activ: -1.6; Vif inh: 12.8; SR-BI uptake up: 74.1*

Results for O=C(Nc1ccc(-c2csc(Nc3cccc(C(F)(F)F)c3)n2)cc1)c1ccccc1 ?
SR-BI HDL uptake: 97.2*; PKA-R2B activ: -5.7; PKA-R1A activ: -9.1; Vif inh: -11.0; SR-BI uptake up: -97.2

High-throughput results deposited in PubChem by several laboratories.
